Source: PubChem (several laboratories)
Rows were chosen to be rich in hits. Some 2.3% of all compounds tested hit in one or more screens of this group.
PAFAH1B3 inh: PAFAH1B3 (human) inhibition. Q15102. recombinant PAFAH1B3, FP-rhodamine probe, fluorescence polarization. inhibition, % at 3.39 µM. 340,000 compounds, 0.28% hits;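 active means inhibition above the screen-wide average of all tested compounds plus 3 SD, cut at about 25% in these data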;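 further: 0% = enzyme with DMSO only and 100% = wells lacking PAFAH1B3 protein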
Target sequence (Q15102 whole entry, looked up): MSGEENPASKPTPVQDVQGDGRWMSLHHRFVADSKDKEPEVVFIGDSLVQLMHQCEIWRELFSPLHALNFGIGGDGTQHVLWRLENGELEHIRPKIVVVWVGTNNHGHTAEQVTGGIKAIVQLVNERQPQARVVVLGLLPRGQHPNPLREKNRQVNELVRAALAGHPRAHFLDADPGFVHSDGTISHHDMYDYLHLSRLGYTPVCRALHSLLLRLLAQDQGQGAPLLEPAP
Apaf1 inhib: blocks human Apaf-1 apoptosome activity; reconstituted apoptosome caspase-3 activity, DEVD-Rh110 fluorescence; inhibition, % at 20 µM; 330,000 compounds, 0.71% hits; AID 489030; active means inhibition of at least 40% at 20 µM;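 further: plate controls were DMSO wells for no effect and DEVD-CHO caspase inhibitor wells for full effect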
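detection = Rh110 fluorescence intensity | test system = biochemical Apaf-1 apoptosome reconstitution | also added = cytochrome c and DEVD-Rh110 substrate | schedule = 30 min plus 50 min, RT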
PAFAH2 FP inh: PAFAH2 (human) inhibition | AID 492956 | recombinant PAFAH2, FP-rhodamine activity probe, fluorescence polarization | inhibition, % at 3.39 µM | 340,000 compounds, 0.99% hits | Q99487;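 active means inhibition above the mean over all tested compounds plus 3 SD, cut at about 30% in these data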;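 further: inhibitors block probe labeling of enzyme so polarization drops; 0% = enzyme with DMSO and 100% = wells lacking PAFAH2 protein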
TDP2 inh: TDP2 (human) inhibition, absorbance primary screen | 370,000 compounds, 0.34% hits | O95551 | inhibition, % at 12.8 µM | recombinant TDP2, T5PNP hydrolysis, p-nitrophenol absorbance 415 nm;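 active means inhibition above the mean of all tested compounds plus 3 SD, set per campaign, cut at about 25% in these data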;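 further: 0% = DMSO with enzyme and 100% = buffer with substrate but no TDP2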
Target sequence (O95551 whole entry, looked up): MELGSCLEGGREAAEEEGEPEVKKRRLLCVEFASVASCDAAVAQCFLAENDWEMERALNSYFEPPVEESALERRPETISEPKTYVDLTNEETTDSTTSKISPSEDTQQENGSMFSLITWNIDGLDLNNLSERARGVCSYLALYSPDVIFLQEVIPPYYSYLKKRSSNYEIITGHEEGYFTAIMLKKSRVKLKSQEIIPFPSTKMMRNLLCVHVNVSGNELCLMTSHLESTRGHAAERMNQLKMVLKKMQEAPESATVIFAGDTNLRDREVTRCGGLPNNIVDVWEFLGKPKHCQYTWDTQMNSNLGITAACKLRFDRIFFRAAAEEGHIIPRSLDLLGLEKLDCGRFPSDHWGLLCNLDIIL
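Read-out basis: percent inhibition. System: recombinant human TDP2. Buffer or medium: Mg2+-containing Tris-HCl buffer, pH 7.5. Repeats: single replicate. Timing: reaction 2 h, 37 °C. Benchmarks: high control without enzyme, low control DMSO plus TDP2. Probe or stimulus: 5 mM T5PNP. Doses: 12.8 µM only. Measured by: epi absorbance of p-nitrophenol freed from T5PNP by hydrolysis.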
PAFAH1B2 FP inh: blocks human PAF acetylhydrolase 1b catalytic subunit 2. recombinant PAFAH1B2, FP-rhodamine activity probe, fluorescence polarization. inhibition, % at 3.39 µM. P68402. 340,000 compounds, 1.2% hits;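 active means inhibition above the mean of all tested compounds plus 3 SD, cut at about 24% in these data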;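 further: 0% = enzyme with DMSO and 100% = wells lacking PAFAH1B2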
PAFAH2 confirm: PAFAH2 (human) inhibition, confirmed; shares compounds with PAFAH2 FP inh; recombinant PAFAH2, FP-rhodamine activity probe, fluorescence polarization; inhibition, % at 3.39 µM; 2,300 compounds, 65% hits;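 active means mean inhibition over three repeats above a set limit taken from the earlier primary screen, cut at about 30% in these data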;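 further: inhibitor blocks binding of rhodamine activity probe so polarization falls; 0% = enzyme with DMSO and 100% = wells lacking PAFAH2 protein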
* = called active by the depositor; . = not tested or not shown.

SMILES | PAFAH1B3 inh | Apaf1 inhib | PAFAH2 FP inh | TDP2 inh | PAFAH1B2 FP inh | PAFAH2 confirm
COC(=O)c1cc2c(-c3ccccc3)cc3ccccn3c-2c1C(=O)OC | 1 | 14 | 15 | -1 | 0 | .
CCOc1ccc(C(=O)OCc2nnc(-c3cccs3)o2)cc1OC | 9 | 3 | 85* | 7 | 0 | 79*
COP1(=O)CCOCC[C@H](CC(C)C)NC(=O)[C@H](CC(C)C)N1 (stereo partly specified) | . | . | . | -5 | . | .
Cc1ccccc1NC(=O)COC(=O)C1=COCCO1 | 7 | -8 | 21 | 5 | 3 | .
O=C(COC(=O)c1ccc(Cl)nc1)Nc1cc(S(=O)(=O)N2CCCCC2)ccc1Cl | 6 | 5 | 38* | 7 | 0 | 13
COc1cc(-c2cccs2)cc(=O)c2c(C)oc(C)c12 | 7 | -2 | 32* | -3 | 4 | 6
N#C/C(=C\c1ccc(OCc2cccc(C(=O)O)c2)cc1)C(=O)NCc1ccco1 | 13 | -3 | 37* | 1 | 12 | 28
C[C@H]1COc2cc(Br)ccc2S(=O)(=O)N1Cc1cn(Cc2ccc(Br)cc2)nn1 | . | . | . | 1 | . | .
COc1ccc(NC(=O)COC(=O)c2ccc(-n3cnnn3)cc2)cc1Cl | 1 | 2 | 35* | -10 | -4 | 27
CCOC(=O)[C@@]12CN(C(=O)OC(C)(C)C)CC=C1N(Cc1ccc(OC)cc1)C(=O)[C@H]2CC(=O)NCCCCc1ccccc1 | . | . | . | -7 | . | .
O=C(COC(=O)CC(NC(=O)c1ccccc1Cl)c1ccccc1)Nc1cccc(F)c1 (stereo unspecified) | -10 | 13 | 82* | 1 | 5 | 76*
O=C(O)CCN1C(=O)/C(=C/c2ccc(-c3nc4ccccc4s3)o2)SC1=S | 20 | 8 | 18 | -6 | 4 | .
O=C1C(NC(=O)N2c3ccccc3C=Cc3ccccc32)CCCCN1Cc1cccc(C(F)(F)F)c1 (stereo unspecified) | . | . | . | -1 | . | .
CCc1ccc(NC(=O)c2noc3c2CCCCC3)cc1 | 10 | 0 | -3 | 0 | 4 | .
CCN(c1ccccc1)S(=O)(=O)c1ccc(OC)c(NC(=O)Cc2ccccc2OC)c1 | 7 | 9 | 30* | -13 | 0 | 16
CCCCNC(=O)COC(=O)c1ccccc1F | 0 | -28 | 46* | -19 | 7 | 40*
O=C(COC(=O)/C=C/c1ccc(F)cc1)NC1CC1 | 1 | 8 | 49* | 2 | -1 | 37*
CCOC(=O)c1ccc(N2C(=O)C3CCOc4ccccc4C32)cc1 (stereo unspecified) | 10 | 11 | 80* | -6 | 9 | 63*
O=C(COC(=O)c1ccc(CSc2ccc(Cl)cc2)cc1)Nc1ccccc1 | 3 | 5 | 34* | 2 | 8 | 16
CCCNC(=O)COC(=O)/C=C/c1ccco1 | 2 | 2 | 36* | 2 | 7 | 28
O=C(COC(=O)CCC(=O)c1cccs1)NC1CCCCC1 | 13 | 1 | 4 | 2 | 6 | .
Nc1cc(Cl)ccc1C(=O)OCC(=O)NC1CCCCC1 | 9 | 4 | 33* | 4 | -2 | 31*
CCOC(=O)CC[C@@H]1CC[C@]2(CCCN(Cc3ccc(Cl)cc3)C2)O1 | . | . | . | 10 | . | .
COc1cc(C(=O)OCC(=O)N2CCCCCC2)c([N+](=O)[O-])cc1OC | 12 | -3 | 35* | 3 | 6 | 24
O=C(COC(=O)/C=C/c1ccc(Br)o1)Nc1ccc2[nH]c(=O)[nH]c2c1 | -1 | 1 | 18 | 7 | 6 | .
SMILES | PAFAH1B3 inh | Apaf1 inhib | PAFAH2 FP inh | TDP2 inh | PAFAH1B2 FP inh | PAFAH2 confirm
CCOc1ccccc1NC(=O)Cn1c(=O)sc2ccccc21 | -2 | -1 | 3 | 4 | 2 | .
CCCN1CCCCC(NC(=O)c2ccc(F)c(F)c2)C1=O (stereo unspecified) | . | . | . | 4 | . | .
Cc1ccc(S(=O)(=O)N2CCOCC2)cc1C(=O)OCC(=O)Nc1ccc2c(c1)OCO2 | 8 | 13 | 37* | -3 | 3 | 23
N#Cc1ccccc1NC(=O)c1ccc2c(c1)OCCO2 | -2 | -4 | 16 | -6 | -4 | .
O=[N+]([O-])c1cc(Cl)cc(/C=N/Nc2nc3ccccc3s2)c1O | 18 | 3 | 65* | 0 | 5 | 46*
CC(C)(C)c1ccc(NC(=O)COC(=O)c2ccc(CN3CCCC3=O)cc2)cc1 | 6 | 17 | 61* | 0 | 0 | 51*
COc1ccc(S(=O)(=O)N2CCOCC2)cc1NC(=O)COC(=O)c1ccc([N+](=O)[O-])s1 | 24 | 30 | 40* | . | 15 | 40*
C[C@H]1[C@@H](OC(=O)N2CCOCC2)CC[C@@]23CCCN2C(=O)CCC[C@@H]13 | . | . | . | 7 | . | .
c1ccc(-c2c[nH]c3cccc(-c4cc5ccccc5o4)c23)cc1 | . | . | . | -1 | . | .
O=C(COC(=O)C1CC1)Nc1ccc(OC(F)F)cc1 | 9 | -2 | 55* | -8 | 1 | 46*
CCCCCCN(C(=O)CCCCCN1C(=O)NC(c2ccc(-c3ccccc3)cc2)C(C(=O)OCc2ccccc2)=C1C)C(C(=O)NCCCC)c1ccc(-c2ccccc2)cc1 (stereo unspecified) | . | 7 | . | 4 | . | .
O=C(C1CCCN1S(=O)(=O)c1cccc2ccccc12)N1CCN(c2ccccc2)CC1 (stereo unspecified) | . | . | . | 5 | . | .
Cc1ccsc1C(=O)OCC(=O)NCCCc1ccccc1 | -1 | 3 | 30* | 12 | 11 | 13
CCOC(=O)c1c(C)[nH]c(C(=O)OCC(=O)Nc2ccccc2)c1C | 0 | 4 | 34* | -9 | 4 | 34*
Cc1ccccc1-c1nc2sc3c(c2c(=O)o1)CCC3 | 9 | 17 | 76* | -3 | -2 | 80*
CC[N+](C)(C)CC/C=C1/c2ccccc2Sc2ccc(Cl)cc21 | . | -4 | . | 18 | . | .
Cc1ccc(-n2ncc(C(=O)N3CCc4ccccc4C3)c2NC(=O)c2ccco2)cc1C | -5 | 20 | 35* | 4 | 10 | 7
Cc1ccc(C(=O)OCc2nnc(-c3ccccc3)o2)s1 | 5 | 8 | 81* | 16 | 3 | 73*
COc1ccc(S(=O)(=O)N2CCOCC2)cc1NC(=O)Cc1ccccc1Cl | 4 | 1 | 60* | 5 | 1 | 55*
COc1cccc(CNC(=O)[C@H]2CCCN2C(=O)[C@H]2CCCN2C(=O)c2ccccc2C(F)(F)F)c1 | . | . | . | 8 | . | .
CCOC(=O)c1ccc(N2C(=O)[C@@H](c3ccccc3)[C@H]2c2ccccc2)cc1 | -11 | 25 | -3 | -10 | 14 | .
O=C(Cn1nc2ccccc2n1)N/N=C/c1cc(Cl)cc([N+](=O)[O-])c1O | 3 | . | 30* | 10 | 9 | 15
CC(NC(=O)COC(=O)C1CCN(c2ccc(C(F)(F)F)cn2)CC1)c1ccccc1 (stereo unspecified) | . | . | . | -8 | . | .
